Bioassay records: PubChem BioAssay, several laboratories
TbMetRS inhib: Trypanosoma brucei MetRS inhibition. 360,000 tested, 0.4% active. purified T. brucei MetRS, ATP depletion, Kinase-Glo luminescence. inhibition, % at 11.9 µM. AID 624268;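 active = inhibition above a per-plate cutoff of the control wells' mean inhibition plus 3 SD, cut at about 5.5% in these data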
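assay system = parasite MetRS enzyme | timing = 15 min preincubation, 2 h reaction, all 25 °C | evaluation = percent inhibition relative to median high and low control wells | medium = HEPES buffer containing pyrophosphatase, BSA, spermine, DTT | compound = single dose, 11.9 µM final nominal, 0.9% final DMSO | detection = Kinase-Glo luminescence, ATP depletion format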
AI-2 QS modul: modulates the Vibrio harveyi AI-2 quorum sensing system; Vibrio harveyi JMH597 AI-2 luminescence/OD600 ratio, 9 h; active compounds read low; strain lacks LuxN and CqsS sensors; 0 = neutral-control median; 300,000 tested, 0.4% active; activity change, % at 7.5 µM; in the data active = activity change below about -75%, passing the limit was not always enough;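 also: luminescence divided by OD600 gain over 9 h not by final OD600 alone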
AHR activator: human AHR activation; AHR-responsive luciferase reporter cells, luminescence; AID 2796; 320,000 tested, 2.5% active; P35869; activation, % at 5 µM; in the data active = activation above about 47%
MsrA inhibitor: bovine MsrA inhibition | purified bovine MsrA, absorbance read-out | inhibition, % at 15.5 µM | 360,000 tested, 0.75% active | AID 651718; in the data active = inhibition above about 4.5%
MsrA act: activates bovine MsrA enzyme | 360,000 tested, 0.3% active | purified bovine MsrA, absorbance read-out | activation, % at 10.6 µM; in the data active = activation above about 7.5%
HTR2A ag: mouse HTR2A agonism via beta-arrestin recruitment. P35363. CHO-K1 mHTR2A beta-arrestin complementation, luminescence; percent of 30 µM serotonin response. activation, % at 7.6 µM. 360,000 tested, 0.66% active. AID 624169;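 active = activation above a run cutoff, the mean activation of all tested compounds plus 3 SD, cut at about 14% in these data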
Target sequence (P35363 whole entry, looked up): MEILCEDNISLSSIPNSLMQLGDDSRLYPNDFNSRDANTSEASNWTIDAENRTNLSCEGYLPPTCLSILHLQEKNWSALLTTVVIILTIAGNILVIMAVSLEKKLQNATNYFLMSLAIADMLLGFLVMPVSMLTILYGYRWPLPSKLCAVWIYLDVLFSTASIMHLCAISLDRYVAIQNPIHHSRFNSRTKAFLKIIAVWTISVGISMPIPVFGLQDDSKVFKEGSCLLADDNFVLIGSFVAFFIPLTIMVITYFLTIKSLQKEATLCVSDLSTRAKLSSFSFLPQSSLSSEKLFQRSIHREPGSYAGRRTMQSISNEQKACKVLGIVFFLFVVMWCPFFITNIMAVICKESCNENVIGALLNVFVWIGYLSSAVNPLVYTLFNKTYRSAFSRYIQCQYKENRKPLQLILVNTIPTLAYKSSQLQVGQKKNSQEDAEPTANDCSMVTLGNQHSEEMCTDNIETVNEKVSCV
Large screens that a line does not name were inactive. This is a sample that favours compounds with a hit; in the whole collection about 4.4% have one here.

O=C(CSc1ccc2nnc(-c3cccnc3)n2n1)Nc1ccc(F)cc1F	none
CCOC(=O)c1ccc(NC(=O)CSc2nc(=O)n3cccc(C)c3n2)cc1	none
CC(C)N1CCc2c(sc(NC(=O)c3nc4ccccc4s3)c2C(N)=O)C1	none
CCc1nnc(NC(=O)CN2CCN(Cc3ccccc3Cl)CC2)s1	none
c1ccc(-n2nnnc2Oc2ccc(-n3ccnc3)cc2)cc1	AHR activator 72.2
Cc1ccc(-c2nc3nc4ccccc4nc3n2Cc2ccco2)cc1	none
Cc1ccc(C(=O)Nc2cccc(C(=O)N/N=C/c3ccc(O)cc3)c2)cc1	AHR activator 56
O=C(Nc1cccc(Cl)c1)c1ccccc1	none (no result: AI-2 QS modul)
CC(=O)OC(C=C(C)C)C/C(C)=C/COc1c2ccoc2cc2oc(=O)ccc12 (centres undefined)	MsrA inhibitor 12.5 (no result: AI-2 QS modul, AHR activator)
O=C(Nc1nccs1)c1ncc(Cl)c(Cl)c1Cl	AHR activator 47.4
O=C(Nc1ccccc1)c1ccc2snnc2c1	AHR activator 63
O=S(=O)(NCc1nnc2ccccn12)c1ccc(Cl)cc1	none (no result: AI-2 QS modul)
CCSc1nnc(NC(=O)c2ccc3ccccc3n2)s1	AHR activator 64
CCc1cccc2c(C(=O)COC(=O)c3ccc([N+](=O)[O-])s3)c[nH]c12	AI-2 QS modul -206
Cc1cc(Nc2ccccc2Cl)n2nnnc2n1	none
O=C(Nc1ccc2c(c1)OCO2)c1c(F)c(F)c(F)c(F)c1F	none
Cc1ccc(NCC(=O)N/N=C/c2ccncc2)cc1	AHR activator 64.2
CCCCNC(=O)c1cc2c(C)cc(C)cc2[nH]1	AHR activator 55 (no result: AI-2 QS modul)
CC(C)c1ccc(Oc2cccc3c2S(=O)(=O)N([C@H](C)c2ccccc2)C[C@@H](COCc2ccccc2)O3)cc1	none (no result: TbMetRS inhib, AI-2 QS modul, AHR activator, MsrA act, HTR2A ag)
CCOC(=O)c1c(N/N=C/c2cccnc2)n[nH]c1C	AHR activator 52
O=C(O)Cn1c(O)c(C2=c3ccccc3=NC2=O)sc1=O	none
Cc1cccnc1NC(=S)Nc1ncccc1C	none
O=C(N/N=C/c1c[nH]c2ccc(Br)cc12)c1ccc2c(c1)OCO2	none
Cc1ccc(-c2cc(-c3ccccc3)nc(NN)n2)cc1	AHR activator 66.4
CCOC(=O)N[C@@H](Cc1cccnc1)C(=O)N1CCC[C@H]1C(=O)NC1CCCC1	none (no result: TbMetRS inhib, AI-2 QS modul, AHR activator, MsrA act, HTR2A ag)
Cc1cc(C(=O)Nc2cccc3ccccc23)c(C)o1	none
CCCC#Cc1cnc2c(c1)C(=O)N([C@H](C)CO)C[C@@H](C)[C@H](CN(C)S(=O)(=O)c1cccc(OC)c1)O2	none (no result: AI-2 QS modul, AHR activator)
Cc1c(N=NC2=C(O)CCCC2=O)c(=O)n(-c2ccccc2)n1C	AHR activator 51.4
Cc1ccc(Sc2nnc(-c3ccccc3)cc2C#N)cc1	none
Cc1ccc2nc(SCC(=O)c3c(C)[nH]c4ccccc34)[nH]c2c1	AHR activator 53.4
NNC(=O)c1cccc(COc2cccc(Br)c2)c1	AHR activator 51.5 (no result: AI-2 QS modul)
Cc1cc(C)cc(C(=O)Nc2nc3ccccc3[nH]2)c1	AHR activator 56.8
O=C(O)c1cc(-c2ccc(Cl)s2)nc2ccccc12	none
O=C(Nc1ccc2c(c1)OCCO2)c1cc2sccc2n1Cc1ccc(F)cc1	AHR activator 64.3
O=C(NC(NC1CCS(=O)(=O)C1)C(=O)c1cccs1)c1ccccc1 (centres undefined)	none (no result: TbMetRS inhib, MsrA act, HTR2A ag)
O=C(Cc1cccs1)Nc1nc2c(s1)CCCC2	none
O=C1NC(c2cccs2)Nc2ccccc21 (centres undefined)	AHR activator 51.9
COc1ccc2c(c1)[C@@]1(OCCC=C[C@H]1C)C(=O)N2Cc1ccc(F)cc1	none (no result: TbMetRS inhib, AI-2 QS modul, AHR activator, MsrA act, HTR2A ag)
COc1ccccc1CN1Cc2ccccc2Oc2ccccc2S1(=O)=O	none (no result: TbMetRS inhib, AI-2 QS modul, AHR activator, MsrA act, HTR2A ag)
COc1cc(C(=O)Nc2ccc3c(c2)OCO3)c([N+](=O)[O-])cc1OC	AHR activator 59
O=C1C=C(Nc2ccccc2C(=O)O)c2ccccc2C1=O	AHR activator 51.7
CCC(=O)Nc1c(C(=O)Nc2cccc(OC)c2)oc2ccccc12	AHR activator 63.1
O=C(CN1C(=O)c2cccc3cccc1c23)Nc1ccc(S(=O)(=O)Nc2nccs2)cc1	AI-2 QS modul -96
C=C(C)c1cccc(C(C)(C)NC(=O)NCc2ccc(OC)c(OC)c2)c1	HTR2A ag 24
O=C(NCc1ccc(F)cc1)C1CCCN(c2cnccn2)C1 (centres undefined)	AHR activator 52
O=C(NNc1c2ccccc2nc2ccccc12)c1ccccc1Cl	AHR activator 58
CC(=O)NC(CC(=O)NCCN1C(=O)S/C(=C\c2ccccc2)C1=O)c1ccccc1 (centres undefined)	MsrA inhibitor 4.6
Cn1cccc1-c1nc2ccc(NC(=O)c3ccco3)cc2[nH]1	MsrA inhibitor 7.3
COC(=O)c1c(N)c2ccccc2[nH]c1=O	none
COC(=O)C1=C(C)N(Cc2ccccc2C(F)(F)F)C(=NCc2ccc(C(F)(F)F)cc2)NC1c1cccc(F)c1 (centres undefined)	none (no result: TbMetRS inhib, AI-2 QS modul, AHR activator, MsrA act, HTR2A ag)
COc1ccc(N2C(=O)c3ccccc3NC2(C)C)cc1	none
O=C(COC(=O)c1n[nH]c2ccccc12)Nc1ccccc1	none
O=c1c2[nH]c3ccc(F)cc3c2ncn1CCCN1CCOCC1	none
COc1cccc(C(=O)Nc2nnc(C3CCCO3)s2)c1 (centres undefined)	AI-2 QS modul -78.2
CCOC(=O)N1CCN(CC(=O)Nc2c(C(=O)OC)[nH]c3ccc(Cl)cc23)CC1	none
NC(=O)c1c(NC(=O)c2ccccc2Cl)sc2c1CCC2	none
[O-][n+]1cccc2c(Br)cc(Br)c(O)c21	AI-2 QS modul -197
CCCCn1c(N)c(N(CC(C)C)C(=O)Cc2ccc(S(=O)(=O)N3CCOCC3)s2)c(=O)[nH]c1=O	none (no result: AI-2 QS modul, AHR activator)
Oc1ccc(N2CCN(c3nnnn3-c3ccccc3)CC2)cc1	none
O=C(O)c1ccc(N/N=C/c2ccc(-c3cccc(Cl)c3)o2)cc1	AI-2 QS modul -93.5, AHR activator 128.0
COc1cccc(NC(=O)c2cc([N+](=O)[O-])ccc2NCc2cccnc2)c1	AHR activator 66
Cc1ccc2oc(-c3cccc(NC(=S)NC(=O)/C=C/c4ccco4)c3)nc2c1	AHR activator 67
S=C(NCc1ccco1)Nc1ccc(Cl)c(Cl)c1	none
COc1ccc(Cc2nnc(-c3cccc(C)c3)o2)cc1OC	AHR activator 49.4 (no result: MsrA inhibitor)
Cc1c(C(c2ccc(O)cc2)c2c(C)n(C)n(-c3ccccc3)c2=O)c(=O)n(-c2ccccc2)n1C	none
O=C(Nc1ccc(F)cc1)c1cc2ccccc2o1	AHR activator 72
CN(C(=O)c1nn(C)c2c1CSc1ccccc1-2)c1ccccc1Cl	none
Nc1nc(-c2ccccc2)c(N=Nc2cccc3ccccc23)s1	AHR activator 70
